In ChEMBL document CHEMBL3864177, “Dipeptidyl Nitroalkenes as Potent Reversible Inhibitors of Cysteine Proteases Rhodesain and Cruzain” (ACS Med Chem Lett, 2016):
Calls of active or inactive are those of the source. No cut-off for these calls is given here.

Experiments:
[1] = target: Rhodesain (Trypanosoma brucei rhodesiense) (UniProt Q95PM0); test: Reversible inhibition of Trypanosoma brucei rhodesiense rhodesain assessed as enzyme activity recovery preincubated for 5 mins followed by substrate addition measured after 30 mins by dialysis assay relative to control; set-up: scale not given: the % may be the effect or the level left
[2] = target: Rhodesain (Trypanosoma brucei rhodesiense) (UniProt Q95PM0); test: Reversible inhibition of Trypanosoma brucei rhodesiense rhodesain assessed as enzyme activity recovery preincubated for 5 mins followed by substrate addition measured after 60 mins by dialysis assay relative to control; set-up: scale not given: the % may be the effect or the level left
[3] = target: Rhodesain (Trypanosoma brucei rhodesiense) (UniProt Q95PM0); test: Reversible inhibition of Trypanosoma brucei rhodesiense rhodesain assessed as enzyme activity recovery preincubated for 5 mins followed by substrate addition measured after 90 mins by dialysis assay relative to control; set-up: scale not given: the % may be the effect or the level left
[4] = target: Rhodesain (Trypanosoma brucei rhodesiense) (UniProt Q95PM0); test: Reversible inhibition of Trypanosoma brucei rhodesiense rhodesain assessed as enzyme activity recovery preincubated for 5 mins followed by substrate addition measured after 120 mins by dialysis assay relative to control; set-up: scale not given: the % may be the effect or the level left
[5] = test system: Trypanosoma brucei brucei; test: Antitrypanosomal activity against Trypanosoma brucei brucei expressing BS449 after 24 hrs by ATPlite-luciferase reporter gene assay; type: functional
[6] = test system: Trypanosoma brucei brucei; test: Antitrypanosomal activity against Trypanosoma brucei brucei expressing BS449 after 48 hrs by ATPlite-luciferase reporter gene assay; type: functional
[7] = test system: Trypanosoma brucei brucei; test: Antitrypanosomal activity against Trypanosoma brucei brucei expressing BS449 after 72 hrs by ATPlite-luciferase reporter gene assay; type: functional
Rhodesain = Rhodesain (Trypanosoma brucei rhodesiense, UniProt Q95PM0); test: Inhibition of Trypanosoma brucei rhodesiense rhodesain expressed in Pichia pastoris using Cbz-Phe-Arg-AMC as substrate after 15 to 30 mins by fluorescence spectrophotometric analysis
Cruzipain = Cruzipain (Trypanosoma cruzi, UniProt P25779); test: Inhibition of Trypanosoma cruzi cruzain
Cathepsin B [8] = target: T1, Cathepsin B (Homo sapiens, UniProt P07858); test: Inhibition of human cathepsin B
Procathepsin L [9] = target: T2, Procathepsin L (Homo sapiens, UniProt P07711); test: Inhibition of human cathepsin L
Target sequence in this assay (P07711 whole entry): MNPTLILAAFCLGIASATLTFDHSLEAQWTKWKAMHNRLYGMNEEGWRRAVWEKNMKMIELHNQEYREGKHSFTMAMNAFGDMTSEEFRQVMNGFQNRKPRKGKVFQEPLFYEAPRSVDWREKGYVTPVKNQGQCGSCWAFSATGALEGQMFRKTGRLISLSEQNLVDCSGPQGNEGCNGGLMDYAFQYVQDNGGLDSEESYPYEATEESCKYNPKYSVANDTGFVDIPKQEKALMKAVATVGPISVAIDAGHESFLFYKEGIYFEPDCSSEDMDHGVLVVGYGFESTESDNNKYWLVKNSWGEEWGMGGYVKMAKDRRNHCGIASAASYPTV

Procathepsin L [10] = target: T2, Procathepsin L; test: Reversible inhibition of human cathepsin L assessed as enzyme activity recovery at 0.1 to 5 times IC50 preincubated for 5 mins followed by substrate addition measured up to 1500 sec by dilution assay
Target sequence in this assay (P07711 114-333 limits assumed): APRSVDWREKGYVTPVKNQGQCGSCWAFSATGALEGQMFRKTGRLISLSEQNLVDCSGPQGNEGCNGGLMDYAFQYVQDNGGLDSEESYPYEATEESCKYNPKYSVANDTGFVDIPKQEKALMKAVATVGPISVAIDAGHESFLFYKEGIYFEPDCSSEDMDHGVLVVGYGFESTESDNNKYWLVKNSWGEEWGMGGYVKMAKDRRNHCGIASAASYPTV

[11] = target: Rhodesain (Trypanosoma brucei rhodesiense) (UniProt Q95PM0); test: Binding affinity to Trypanosoma brucei rhodesiense 15N-labeled rhodesain expressed in Pichia pastoris at 1:1 molar ratio of protein:inhibitor incubated for 15 mins by 1H[…]TROSY-HSQC spectra analysis
How it was run: (§1)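 15N-labelled rhodesain was mixed with inhibitor at 1:1 mol/mol, incubated 15 min, and a 1H–15N TROSY-HSQC spectrum was recorded. Inhibitor in DMSO-d6 was then added to reach a 1:3 protein/inhibitor ratio, incubated a further 7 min, and the spectrum was re-recorded.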

[12] = Stability of the compound in HMI-9 medium after 24 hrs; type: physicochemical
[13] = target: Rhodesain (Trypanosoma brucei rhodesiense) (UniProt Q95PM0); test: Binding affinity to Trypanosoma brucei rhodesiense 15N-labeled rhodesain expressed in Pichia pastoris at 1:3 molar ratio of protein:inhibitor incubated for 22 mins by 1H[…]TROSY-HSQC spectra analysis
How it was run: as §1

Cathepsin B [14] = target: T1, Cathepsin B; test: Reversible inhibition of human cathepsin B assessed as enzyme activity recovery at 0.1 to 5 times IC50 preincubated for 5 mins followed by substrate addition measured up to 1500 sec by dilution assay

Rhodesain (Trypanosoma brucei rhodesiense), sequence (Q95PM0 1-450): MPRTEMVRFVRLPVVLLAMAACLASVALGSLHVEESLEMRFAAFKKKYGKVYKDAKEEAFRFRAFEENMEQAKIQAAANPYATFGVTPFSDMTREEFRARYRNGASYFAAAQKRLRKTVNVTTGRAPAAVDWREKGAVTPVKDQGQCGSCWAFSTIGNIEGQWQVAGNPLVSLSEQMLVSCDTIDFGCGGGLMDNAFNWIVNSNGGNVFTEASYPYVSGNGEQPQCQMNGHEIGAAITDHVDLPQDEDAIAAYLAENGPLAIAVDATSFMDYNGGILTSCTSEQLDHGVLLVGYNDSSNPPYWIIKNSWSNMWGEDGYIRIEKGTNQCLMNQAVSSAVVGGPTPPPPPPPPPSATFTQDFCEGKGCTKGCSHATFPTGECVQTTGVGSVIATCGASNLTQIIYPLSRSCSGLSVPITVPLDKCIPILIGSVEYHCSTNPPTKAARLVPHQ
Rhodesain, sequence (Q95PM0 whole entry): as the sequence (Q95PM0 1-450) above
Cruzipain, sequence (P25779 whole entry): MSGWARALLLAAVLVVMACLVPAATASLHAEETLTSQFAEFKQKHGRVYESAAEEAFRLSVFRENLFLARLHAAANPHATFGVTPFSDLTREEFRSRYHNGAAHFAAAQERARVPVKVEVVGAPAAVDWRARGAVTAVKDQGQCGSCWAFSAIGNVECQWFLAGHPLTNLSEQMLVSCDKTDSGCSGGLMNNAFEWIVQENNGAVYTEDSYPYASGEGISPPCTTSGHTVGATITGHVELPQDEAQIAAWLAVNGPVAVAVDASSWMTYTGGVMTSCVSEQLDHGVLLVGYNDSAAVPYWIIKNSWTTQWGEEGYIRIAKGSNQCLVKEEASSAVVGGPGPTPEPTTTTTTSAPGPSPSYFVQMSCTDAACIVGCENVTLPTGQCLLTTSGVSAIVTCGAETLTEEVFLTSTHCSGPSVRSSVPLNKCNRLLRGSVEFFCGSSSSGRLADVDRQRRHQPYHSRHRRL

Row | Compound | Activity [1] [%] | Activity [2] [%] | Activity [3] [%] | Activity [4] [%] | EC50 [5] [nM] | EC50 [6] [nM] | EC50 [7] [nM] | Ki (Rhodesain) [nM] | Ki (Cruzipain) [nM] | Ki (Cathepsin B [8]) [nM] | Ki (Procathepsin L [9]) [nM] | reversible inhibition (enzyme activity recovery) (Procathepsin L [10]) | Activity [11] | Stability [12] | Activity [13] | inhibition (Cathepsin B [14])
1 | CN1CCN(C(=O)N[C@@H](Cc2ccccc2)C(=O)N[C@H](/C=C/S(=O)(=O)c2ccccc2)CCc2ccccc2)CC1 | 0 | 2 | 0 | 3 | – | – | – | – | – | – | – | – | – | – | – | –
2 | N=C(NCCCCCCNC(=N)NC(=N)Nc1ccc(Cl)cc1)NC(=N)Nc1ccc(Cl)cc1 [CHLORHEXIDINE] | – | – | – | – | 430 | 410 | 430 | – | – | – | – | – | – | – | – | –
3 | CC(C)C[C@@H](/C=C/[N+](=O)[O-])NC(=O)[C@H](Cc1ccccc1)NC(=O)OCc1ccccc1 | 16 | 24 | 29 | 47 | 990 | 1310 | 2060 | 6.5 | 16 | 68 | 30 | Active | Active | Unstable | Active | –
4 | O=C(N[C@@H](Cc1ccccc1)C(=O)N[C@H](/C=C/[N+](=O)[O-])Cc1ccccc1)OCc1ccccc1 | – | – | – | – | – | – | – | 29 | 130 | 310 | 110 | – | – | – | – | –
5 | C/C(=C\[C@H](C)NC(=O)[C@H](Cc1ccccc1)NC(=O)OCc1ccccc1)[N+](=O)[O-] | – | – | – | – | – | – | – | 50 | – | 6300 | 280 | – | – | – | – | –
6 | C[C@@H](/C=C/[N+](=O)[O-])NC(=O)[C@H](Cc1ccccc1)NC(=O)OCc1ccccc1 | – | – | – | – | 5640 | 7170 | 10800 | 0.49 | 0.44 | 8 | 11 | Active | – | Unstable | – | –
7 | CC(C)C[C@@H](/C=C/[N+](=O)[O-])NC(=O)[C@H](CC(C)C)NC(=O)OCc1ccccc1 | 17 | 26 | 35 | 49 | – | – | – | 18.4 | 25 | 210 | 46 | Active | – | – | – | Active
8 | CC(C)C[C@H](NC(=O)OCc1ccccc1)C(=O)N[C@@H](C)/C=C/[N+](=O)[O-] | – | – | – | – | – | – | – | 30 | 130 | 310 | 200 | – | – | – | – | Active
9 | CC(C)C[C@H](NC(=O)OCc1ccccc1)C(=O)N[C@H](/C=C/[N+](=O)[O-])Cc1ccccc1 | – | – | – | – | – | – | – | 18 | 28 | 710 | 49 | Active | – | – | – | –
10 | O=C(N[C@@H](Cc1ccccc1)C(=O)N[C@H](/C=C/[N+](=O)[O-])CCc1ccccc1)OCc1ccccc1 | – | – | – | – | 1620 | 2100 | 3450 | 4.2 | 11 | 34 | 19.6 | – | – | Unstable | – | –
11 | CC(C)C[C@H](NC(=O)OCc1ccccc1)C(=O)N[C@H](/C=C/[N+](=O)[O-])CCc1ccccc1 | 22 | 46 | 76 | 110 | – | – | – | 14 | 17 | 72 | 27 | – | – | – | – | –
12 | C/C(=C\[C@H](C)NC(=O)[C@H](CC(C)C)NC(=O)OCc1ccccc1)[N+](=O)[O-] | – | – | – | – | – | – | – | 544 | – | 3200 | 2020 | – | – | – | – | –
